# Bioassay records: PubChem BioAssay, The Scripps Research Institute Molecular Screening Center
# CHRM5 agonist: agonists of human muscarinic M5 receptor (CHRM5); CHO-K1 hM5 cells, Fluo-8 calcium fluorescence; 0% DMSO wells, 100% maximal acetylcholine response; activation, % at 3 µM; actives 0.19% (n = 360,000); AID 624037;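 active = activation above the run's mean over test compounds plus 3 SD, cut at about 23% in these data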;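 note: signal is peak over basal fluorescence ratio across the kinetic read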
# M4 PAM: potentiates acetylcholine response at human M4 receptor; P08173; CHO-K1 hM4/Gqi5, Fluo-8 calcium fluorescence, ACh EC20; 0% = ACh EC20, 100% = maximal ACh; activation, % at 3 µM; actives 0.4% (n = 360,000); AID 624126;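 active = activation above its plate's cutoff, the mean activation of sample wells plus 3 SD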
# Target sequence (P08173 whole entry, looked up): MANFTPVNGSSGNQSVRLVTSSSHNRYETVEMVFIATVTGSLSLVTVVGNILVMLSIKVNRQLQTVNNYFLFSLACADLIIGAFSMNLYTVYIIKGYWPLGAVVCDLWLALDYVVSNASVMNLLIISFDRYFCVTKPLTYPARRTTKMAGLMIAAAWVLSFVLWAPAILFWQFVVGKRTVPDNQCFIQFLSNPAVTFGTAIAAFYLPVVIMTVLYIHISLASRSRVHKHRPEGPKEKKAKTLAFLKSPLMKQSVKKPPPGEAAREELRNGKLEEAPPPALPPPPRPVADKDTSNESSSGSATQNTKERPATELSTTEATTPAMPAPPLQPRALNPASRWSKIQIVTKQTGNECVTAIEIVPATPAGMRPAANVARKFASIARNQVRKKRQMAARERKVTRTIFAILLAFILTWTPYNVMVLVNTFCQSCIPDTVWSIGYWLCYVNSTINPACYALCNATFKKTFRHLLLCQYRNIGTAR
# CHRM4 agonist: agonists of human muscarinic M4 receptor (CHRM4) | CHO-K1 hM4/Gqi5, Fluo-8 calcium fluorescence; vehicle 0%, full acetylcholine response 100% | activation, % at 3 µM | actives 0.14% (n = 360,000) | P08173;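 active = activation above the run mean over all test wells plus 3 SD, cut at about 32% in these data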;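 note: peak over basal fluorescence ratio per well then scaled between controls; 0% = DMSO wells and 100% = acetylcholine at EC100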
# M5 antag: blocks acetylcholine activation of human M5 receptor; CHO-hM5 cells, Fluo-8 calcium fluorescence, ACh EC80; inhibition, % at 3 µM; actives 0.59% (n = 360,000); AID 624040;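 active = inhibition above a per-plate cutoff, the mean of that plate's test compounds plus 3 SD, cut at about 27% in these data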;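 note: 0% = acetylcholine EC80 with DMSO and 100% = DMSO without agonist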
# CHRM5 PAM: potentiates acetylcholine response at human M5 receptor | actives 0.3% (n = 360,000) | CHO-K1 hM5, Fluo-8 calcium, ACh EC20 PAM; 0% = ACh EC20, 100% = ACh EC100 | activation, % at 3 µM;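 active = activation above the run cutoff, the mean activation of all test compounds plus 3 SD, cut at about 18% in these data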
#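 System – CHO-K1 hM5 cells · Compound – 3 µM, single dose · Incubation – compound preincubation 140 s before EC20 acetylcholine addition · Technique – Fluo-8 calcium fluorescence · Measure – Max/basal fluorescence ratio as % of EC20–EC100 ACh window · Benchmarks – low control EC20 acetylcholine (0%), high control EC100 acetylcholine (100%) · Replication – singlicate, one well per test compound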
# M4 antag: antagonists of human muscarinic M4 receptor (CHRM4) | AID 624125 | P08173 | actives 0.73% (n = 360,000) | inhibition, % at 3 µM | CHO-hM4 cells, ACh EC80, Fluo-8 calcium fluorescence;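 active = inhibition above its plate's cutoff, the mean inhibition of sample wells plus 3 SD, cut at about 27% in these data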;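 note: 0% = acetylcholine EC80 with DMSO and 100% = DMSO without agonist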
# Numbers without * were called inactive. Hits are enriched below; roughly 1.8% of the tested compounds scored in any of these assays.
SMILES,CHRM5 agonist,M4 PAM,CHRM4 agonist,M5 antag,CHRM5 PAM,M4 antag
O=C(CN1CCOCC1)Nc1nc2cc([N+](=O)[O-])ccc2s1,-3.1,27.3*,3.6,5.1,13.4,-12.2
COc1ccc2c(c1)N(C[C@H](C)CN(C)C)c1ccccc1S2,0.2,-17.3,9.0,60.3*,-18.9,54.0*
O=C1C=C(C#Cc2ccc(Oc3ccccc3)cc2)C[C@@H](c2ccc(F)cc2)C1,3.8,8.1,0.4,-1.6,2.7,-16.8
C[C@@]12C(=O)Nc3ccc(Cl)cc3C(=O)N1[C@H]1c3ccccc3OC[C@@H]1[C@@H]2c1ccccc1,-2.8,-6.7,0.3,20.2,-27.6,41.0*
O=S(=O)(Nc1cccc2cccnc12)c1ccc(S(=O)(=O)N2CCCC2)cc1,-4.2,-21.5,3.3,9.1,-6.9,30.7*
Cc1nn(C)c(C)c1N1C(=O)c2cccc3c(Br)ccc(c23)C1=O,-1.4,-2.3,5.9,4.2,0.6,6.7
COc1cccc(NC(=S)N(Cc2ccc(C(=O)O)cc2)Cc2ccc(OC)c(OC)c2)c1,3.1,19.7*,1.0,-3.0,2.9,8.8
COc1ccc(CCNC(=O)C2CCC(=O)N(CC3CCCCC3)C2)cc1 (centres undefined),-1.5,0.8,2.7,-7.4,4.3,-15.7
CC(=O)Nc1sc2c(c1C(c1ccccc1Cl)N1CCN(CCO)CC1)CCCC2 (centres undefined),-5.4,-15.3,5.5,64.9*,-25.0,10.7
Cc1ccc(S(=O)(=O)NC(=O)Cn2nnc(-c3ccccc3)c2COc2ccc3ccccc3c2)cc1,-0.2,3.8,-0.9,-4.9,3.7,-16.6
CN1CCc2c(c3ccccc3n2Cc2ccccc2)C1,-1.7,-16.9,1.2,42.2*,-18.9,56.9*
CCN1C(=O)[C@H]2[C@@H](c3ccc(-c4ccccc4)cc3)N[C@@](Cc3ccccc3)(C(=O)OC)[C@H]2C1=O,-2.0,16.7,0.4,5.4,1.3,-14.2
COCCNc1oc(COc2cccc(C)c2)nc1C#N,-3.0,4.0,0.2,8.0,23.8*,-10.5
CCc1c(-c2ccc(Br)cc2)ncn1Cc1cccc(-c2ccccc2)c1,-5.9,-17.2,2.8,72.2*,-19.9,50.1*
CC(=O)N1CCN(c2ccc(NC(=O)c3ccc(C)c([N+](=O)[O-])c3)cc2)CC1,8.0,-10.0,6.2,-14.6,18.3*,0.2
Cc1cc(C)n(-c2ncc3c(n2)N(CCO)CCOC3=O)n1,-3.5,-4.9,7.4,19.7,-11.1,3.6
Cc1cc(-n2[nH]c(C)c(C)c2=O)nc(-c2ccccc2O)n1,0.4,9.4,8.8,42.3*,36.8*,2.0
Cc1cccc(C)c1OCC(=O)N(Cc1ccco1)C1CCS(=O)(=O)C1 (centres undefined),2.1,-2.7,32.3*,-0.7,0.5,0.1
Nc1ccc(/C=C/C(=O)c2cccs2)cc1,33.4*,-7.4,11.6,10.0,-10.9,1.4
CCN(CC)CC#CCOC(c1ccccc1)c1ccccc1,-13.2,-24.0,-1.3,21.6,-32.1,30.4*
COc1ccc(Cc2c(-c3ccc(F)cc3)nc3c4ccccc4ccn23)c(C)c1,-2.2,0.7,-0.8,5.3,-6.4,2.4
O=C(CSc1nnc(Cc2ccccc2)o1)N1CCc2ccccc21,-4.6,10.8,1.4,-2.0,-0.4,-9.3
COc1ccc(NC(=O)Cn2nc(C(=O)O)c3ccccc3c2=O)cc1Cl,-0.3,2.1,0.7,9.1,-1.2,2.3
CSc1ncccc1C(=O)N1CCC(C)(C(=O)O)C1 (centres undefined),-0.9,3.3,0.1,-8.4,0.5,-10.8
Cc1oc(-c2ccc(Cl)cc2)nc1CS(=O)CC(=O)NCCCN1CCN(Cc2ccccc2)CC1 (centres undefined),-6.9,-11.7,6.5,31.0*,-12.2,8.9
COc1ccc(Cn2cc(CN3CC(N4CC=CC4)CS3(=O)=O)nn2)cc1 (centres undefined),1.9,2.4,1.1,-3.0,0.3,-5.4
Cc1csc(=O)n1CCC(=O)OCC(=O)c1ccc(Br)cc1,0.7,-0.9,1.2,-9.7,-2.5,-13.0
